Experimental data taken from ChEMBL document CHEMBL4359895, “Discovery and biological evaluation of darolutamide derivatives as inhibitors and down-regulators of wild-type AR and the mutants” (Eur J Med Chem, 2019).
Calls of active or inactive are those of the source. The calls are words filed in the database; no cut-off is given here.

What was measured:
CWR22R [1] = assay: Inhibition of AR protein expression in human 22Rv1 cells at 10 to 30 uM incubated for 24 hrs by Western blot analysis; type: functional, cell-based
How it was run: (§1)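 LNCaP, VCaP and 22Rv1 cells grown in medium with 10% (v/v) FBS. Treated with compounds or DMSO for 24 h. AR-full and AR splice-variant protein then assessed by western blot.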

CWR22R [2] = assay: Inhibition of AR splice variant 7 mutant gene expression in human 22Rv1 cells at 10 to 30 uM incubated for 24 hrs by qRT-PCR analysis; type: functional, cell-based
How it was run: (§2)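 LNCaP, VCaP and 22Rv1 cells treated with DMSO or compounds for 24 h. AR-full and AR-V7 mRNA measured by qRT-PCR and normalised to GAPDH. Mean ± SD, n = 3, compared with DMSO by two-tailed t test.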

CWR22R [3] = assay: Inhibition of AR mRNA level in human 22Rv1 cells at 10 to 30 uM incubated for 24 hrs by qRT-PCR analysis; type: functional, cell-based; how it was run: as §2
VCaP = assay: Inhibition of AR splice variant 7 mutant expression in human VCaP cells at 10 to 40 uM incubated for 24 hrs by Western blot analysis analysis; type: functional, cell-based; how it was run: as §1
CWR22R [4] = assay: Inhibition of AR protein expression in human 22Rv1 cells at 10 to 40 uM incubated for 24 hrs by Western blot analysis; type: functional, cell-based; how it was run: as §1
LNCaP [5] = assay: Inhibition of AR splice variant 7 mutant expression in human LNCAP cells at 5 to 30 uM incubated for 24 hrs by Western blot analysis analysis; type: functional, cell-based; how it was run: as §1
[6] = AUC (0 to t) in Sprague-Dawley rat 30 mg/kg, po measured up to 24 hrs by LC-MS/MS analysis; type: ADME, organism-based; set-up: dose 30 mg/kg, time < 24 hr, route oral; conditions: in vivo
How it was run: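 Rats dosed orally at 30 mg/kg, compound formulated in 10% DMA / 90% PEG200. Plasma levels followed over time to build concentration-time curves, from which T1/2, Tmax, Cmax and AUC were derived.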

LNCaP [7] = assay: Induction of androgen receptor splice variant 7 mutant degradation in human LNCAP cells at 30 uM incubated upto 26 hrs in presence of bortezomib by Western blot analysis; type: functional, cell-based
LNCaP [8] = assay: Inhibition of AR protein expression in human LNCAP cells at 5 to 30 uM incubated for 24 hrs by Western blot analysis; type: functional, cell-based; how it was run: as §1

AUC(0-t) at 24 h [6]	Compound	inhibition (CWR22R [1])	inhibition (CWR22R [2])	inhibition (CWR22R [3])	inhibition (VCaP)	inhibition (CWR22R [4])	inhibition (LNCaP [5])	Activity (LNCaP [7])	inhibition (LNCaP [8])
–	C[C@@H](Cn1ccc(-c2ccc(C#N)c(Cl)c2)n1)Nc1cccc2ncccc12	Active	Active	Active	–	–	–	–	–
7280 ng·h/mL	C[C@@H](Cn1ccc(-c2ccc(C#N)c(Cl)c2)n1)Nc1ncnc2nc[nH]c12	–	–	–	Active	Active	Active	inactive	Active
